Key:
Assay type in all cases: ADME
[1] = biological target: T1, Solute carrier family 15 member 1 (Homo sapiens, UniProt P46059); assay: Drug uptake in Pichia pastoris GS115 expressing human recombinant PEPT1 at 5 uM after 30s by dual-channel liquid scintillation counting analysis in presence of elacridar relative to control; conditions: 0.5 min
T1 sequence (P46059 whole entry): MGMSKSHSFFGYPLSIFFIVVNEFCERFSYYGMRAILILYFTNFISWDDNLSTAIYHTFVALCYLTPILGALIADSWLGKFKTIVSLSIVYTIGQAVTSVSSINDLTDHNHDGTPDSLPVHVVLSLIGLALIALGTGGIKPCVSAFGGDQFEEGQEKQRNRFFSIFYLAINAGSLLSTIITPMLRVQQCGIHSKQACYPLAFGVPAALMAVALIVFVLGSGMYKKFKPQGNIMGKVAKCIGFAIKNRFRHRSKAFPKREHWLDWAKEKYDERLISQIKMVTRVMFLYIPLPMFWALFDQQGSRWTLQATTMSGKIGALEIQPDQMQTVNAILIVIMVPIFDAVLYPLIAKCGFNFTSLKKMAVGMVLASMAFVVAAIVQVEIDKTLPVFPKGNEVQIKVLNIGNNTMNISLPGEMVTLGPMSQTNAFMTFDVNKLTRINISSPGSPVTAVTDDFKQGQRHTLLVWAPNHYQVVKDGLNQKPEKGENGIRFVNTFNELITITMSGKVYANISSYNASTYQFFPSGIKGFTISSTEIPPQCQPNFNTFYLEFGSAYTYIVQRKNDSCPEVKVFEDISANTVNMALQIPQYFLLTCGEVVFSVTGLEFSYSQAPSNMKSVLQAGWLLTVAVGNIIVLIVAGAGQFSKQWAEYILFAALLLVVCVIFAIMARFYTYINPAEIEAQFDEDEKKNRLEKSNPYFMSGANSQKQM
Method in brief: (§1)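 [3H]GlySar 5.0 µM final, 30-s uptake at 24°C in 100 mM potassium phosphate pH 6.5, with or without a potential inhibitor at 10 mM. Cells are methanol-induced transformants. Values are vector-subtracted and expressed as percent of buffer control. Mean ± SE (n=3). ANOVA with Dunnett's test.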

[2] = biological target: T2, Solute carrier family 15 member 1 (Rattus norvegicus, UniProt P51574); assay: Drug uptake in Pichia pastoris GS115 expressing rat recombinant PEPT1 at 5 uM after 30s by dual-channel liquid scintillation counting analysis in presence of elacridar relative to control; conditions: 0.5 min
T2 sequence (P51574 whole entry): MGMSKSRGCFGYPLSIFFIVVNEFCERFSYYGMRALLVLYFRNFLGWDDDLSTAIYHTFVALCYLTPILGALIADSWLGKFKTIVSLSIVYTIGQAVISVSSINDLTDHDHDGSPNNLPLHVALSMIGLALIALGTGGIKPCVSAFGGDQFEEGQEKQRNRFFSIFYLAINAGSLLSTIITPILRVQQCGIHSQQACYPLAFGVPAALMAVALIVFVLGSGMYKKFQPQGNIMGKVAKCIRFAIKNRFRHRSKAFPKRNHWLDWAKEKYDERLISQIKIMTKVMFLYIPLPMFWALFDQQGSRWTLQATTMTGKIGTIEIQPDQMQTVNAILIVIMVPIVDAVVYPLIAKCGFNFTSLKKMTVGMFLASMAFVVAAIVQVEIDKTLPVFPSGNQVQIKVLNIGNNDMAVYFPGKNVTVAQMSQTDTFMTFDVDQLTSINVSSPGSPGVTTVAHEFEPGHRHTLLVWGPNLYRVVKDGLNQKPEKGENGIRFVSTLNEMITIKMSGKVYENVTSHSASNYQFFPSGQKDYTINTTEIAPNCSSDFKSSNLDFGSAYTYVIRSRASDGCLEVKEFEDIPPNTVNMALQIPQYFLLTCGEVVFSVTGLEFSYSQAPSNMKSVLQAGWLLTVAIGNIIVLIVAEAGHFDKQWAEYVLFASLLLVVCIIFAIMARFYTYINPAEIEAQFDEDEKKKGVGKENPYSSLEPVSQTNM
Method in brief: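 Rat PEPT1 (pPIC3.5K-rPept1) in GS115 His+Mut+ transformant, methanol-induced 20-24 hr in BMMY at 30°C, washed into 100 mM potassium phosphate pH 6.5. [3H]GlySar final 5.0 µM with inhibitor at 10 mM, 30 sec at 24°C. Counts taken by liquid scintillation after 24 hr standing. Values are vector-subtracted and given as % of buffer control. Mean ± SE, n=3.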

PEPT1 = biological target: T3, PEPT1 (Mus musculus, UniProt Q9JIP7); assay: Drug uptake in Pichia pastoris GS115 expressing mouse recombinant PEPT1 at 5 uM after 30 mins by dual-channel liquid scintillation counting analysis relative to vector control; conditions: read-out: FC
T3 sequence (Q9JIP7 whole entry): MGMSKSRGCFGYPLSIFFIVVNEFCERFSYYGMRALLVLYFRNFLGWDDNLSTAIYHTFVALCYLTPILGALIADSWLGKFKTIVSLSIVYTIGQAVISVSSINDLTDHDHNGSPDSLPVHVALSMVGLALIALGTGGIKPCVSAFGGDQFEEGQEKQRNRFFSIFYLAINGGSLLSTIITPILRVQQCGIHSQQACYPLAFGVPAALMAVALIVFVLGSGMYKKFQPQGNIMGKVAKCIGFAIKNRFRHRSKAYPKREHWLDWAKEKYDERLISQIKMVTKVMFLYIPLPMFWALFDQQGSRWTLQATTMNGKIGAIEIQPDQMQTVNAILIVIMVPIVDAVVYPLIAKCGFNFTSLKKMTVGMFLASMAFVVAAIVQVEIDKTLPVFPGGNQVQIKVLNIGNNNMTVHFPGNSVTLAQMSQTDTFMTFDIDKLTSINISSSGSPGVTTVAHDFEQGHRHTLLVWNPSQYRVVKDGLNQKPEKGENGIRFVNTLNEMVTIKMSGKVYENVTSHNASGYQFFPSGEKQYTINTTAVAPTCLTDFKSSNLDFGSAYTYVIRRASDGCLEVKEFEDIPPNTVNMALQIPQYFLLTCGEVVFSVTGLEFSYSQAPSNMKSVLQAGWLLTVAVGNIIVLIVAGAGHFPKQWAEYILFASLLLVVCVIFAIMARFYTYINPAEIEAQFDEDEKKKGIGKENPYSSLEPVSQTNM
Method in brief: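 5.0 µM radiolabelled substrate ([3H]GlySar or [14C]oseltamivir) is incubated 30 min at 24°C with induced transformants in 100 mM potassium phosphate pH 6.5. Cell-associated radioactivity is counted by scintillation after standing 24 h and normalised to OD600. Results are compared with pPIC3.5K vector-alone cells. Mean ± SE (n=6).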

[3] = biological target: T4, Solute carrier family 15 member 1 (Mus musculus, UniProt Q9JIP7); assay: Drug uptake in Pichia pastoris GS115 expressing mouse recombinant PEPT1 at 5 uM after 30s by dual-channel liquid scintillation counting analysis relative to control; conditions: in vivo, 0.5 min; method in brief: as §1
T4 sequence (Q9JIP7 whole entry): T3 sequence (Q9JIP7 whole entry)

[4] = biological target: T1, Solute carrier family 15 member 1; assay: Drug uptake in Pichia pastoris GS115 expressing human recombinant PEPT1 at 5 uM after 30s by dual-channel liquid scintillation counting analysis in presence of L-histidine relative to control; conditions: 0.5 min; method in brief: as §1
[5] = biological target: T2, Solute carrier family 15 member 1; assay: Drug uptake in Pichia pastoris GS115 expressing rat recombinant PEPT1 at 5 uM after 30s by dual-channel liquid scintillation counting analysis in presence of GlyPro relative to control; conditions: in vivo, 0.5 min; method in brief: as §1

- Drug uptake [1]: 100%
- Drug uptake [2]: 119%
- uptake ratio at 0.5 h, 5 µM (PEPT1): 100
- Drug uptake [3]: 100%
- Drug uptake [4]: 122%
- Drug uptake [5]: 0.6%
SMILES: [3H]C(C(=O)O)N(C)C(=O)CN (stereo unspecified)

From ChEMBL document CHEMBL3526053, “Species-dependent uptake of glycylsarcosine but not oseltamivir in Pichia pastoris expressing the rat, mouse, and human intestinal peptide transporter PEPT1” (Drug Metab Dispos, 2012)
